Data on four molecules can be found in publication PMC3772774 (Molecular cancer therapeutics, 2013).

Broadly, the IC50 is the concentration that gives 50% inhibition.

One data set concerns c-Myc activation. Nature of the data set: c-Myc activation sensor luciferase assay in SK-ST stable cells. It counts as cell-based, human. The settings on record: for fold by which IC50 for sensor signal inhibition is higher than that of NTZ: SK-ST cells, PD98059 2hrs, U0126 1hr, Atorvastatin 16hrs.
Data set [1] deals with full-length firefly luciferase (SK-FST cells) (Photinus pyralis, UniProt P08659). Description: Full-length firefly luciferase control assay in SK-FST stable cells. It is filed as cell-based. The settings on record: 16hrs treatment. Summed up:
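SKBR3 cells stably expressing full-length firefly luciferase on a single vector, selected with 3μg/ml puromycin, grown in McCoy's 5a with 10% FBS at 37°C, 5% CO2. Test compound was applied for 16hrs. D-Luciferin (45μg/ml in PBS, pH 7.0) was added to the medium and IVIS images were taken at 2-min intervals until peak. Photon output was normalized to total lysate protein; ≥3 repeats.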

The test system of data set [2] is phospho c-Myc. Description: Western blot of endogenous phospho c-Myc in lymphoma cells. It counts as cell-based. To be noted: read-out: IC50 of inhibition of phospho c-Myc level. The gist of the method:
(§1)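 SKBR3 (McCoy's 5a), lymphoma (RPMI plus 3.96×10-4% 2-mercaptoethanol) and osteosarcoma 1325 (DMEM) cells, all with 10% FBS, at 37°C, 5% CO2, were exposed to test compound as in the sensor assay. Lysates (50μg protein) were immunoblotted for phospho-c-Myc (Thr58/Ser62) and c-Myc, with β-actin as loading control, then ECL and densitometry. IC50 came from a four-parameter nonlinear fit of fold-change against log concentration; ≥3 repeats.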
In general terms: A western blot detects proteins with antibodies after separation by electrophoresis.

The test system of data set [3] is phospho c-Myc. Description: Western blot of endogenous phospho c-Myc in osteosarcoma cells. It is filed as cell-based. To be noted: read-out: IC50 of inhibition of phospho c-Myc level. Summed up: as §1
A further data set relates to c-Myc. Nature of the data set: c-Myc inhibition in different cancer cell lines. It is filed as cell-based. To be noted: read-out: IC50 for c-Myc inhibition, range over different cancer cell lines. The gist of the method:
as §1

The subject of the next data set is SKBR3 cells. Description: MTS cell toxicity assay in SKBR3 cells. It is filed as cell-based, human. For orientation: Formazan colour is commonly taken as a measure of viable cells.
The next data set has as its system SK-ST xenografts. Description: SK-ST breast cancer xenograft model in nude mice. It counts as in vivo.
A further data set has as its system SK-FST xenografts. Description: SK-FST breast cancer xenograft model in nude mice. It is filed as in vivo. To be noted: 200mg/kg gavage twice a day, about 18 days after implantation.

full-length firefly luciferase (SK-FST cells), sequence (P08659 whole entry): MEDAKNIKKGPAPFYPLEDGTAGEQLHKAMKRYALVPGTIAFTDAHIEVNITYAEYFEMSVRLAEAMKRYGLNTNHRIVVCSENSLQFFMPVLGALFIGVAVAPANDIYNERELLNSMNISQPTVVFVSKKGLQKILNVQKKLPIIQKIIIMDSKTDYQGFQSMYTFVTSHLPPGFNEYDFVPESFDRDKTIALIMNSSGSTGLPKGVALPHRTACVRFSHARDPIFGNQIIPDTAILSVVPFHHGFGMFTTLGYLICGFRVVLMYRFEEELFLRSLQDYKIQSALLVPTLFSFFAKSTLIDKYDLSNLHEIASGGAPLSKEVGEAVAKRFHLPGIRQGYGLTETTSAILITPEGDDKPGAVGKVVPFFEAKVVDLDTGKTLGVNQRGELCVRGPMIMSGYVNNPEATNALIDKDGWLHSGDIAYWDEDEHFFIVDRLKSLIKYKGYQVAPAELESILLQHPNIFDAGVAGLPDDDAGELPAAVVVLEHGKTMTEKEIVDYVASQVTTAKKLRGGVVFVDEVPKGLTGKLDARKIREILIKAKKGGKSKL

Take `N#CC(=C(/N)Sc1ccccc1N)/C(C#N)=C(/N)Sc1ccccc1N` [U0126]: the “fold by which IC50 for sensor signal inhibition is higher than that of NTZ” value in the data set on c-Myc activation is listed as approximately 500 fold.
As for `COc1cccc(-c2cc(=O)c3ccccc3o2)c1N` [PD98059], in the data set on c-Myc activation, the “fold by which IC50 for sensor signal inhibition is higher than that of NTZ” value is on record as “about 2000 fold”.
Regarding `CC(=O)Oc1ccccc1C(=O)Nc1ncc([N+](=O)[O-])s1` [NTZ, nitazoxanide], the concentration for half-maximal inhibition (IC50) in the data set with c-Myc activation (Homo sapiens, 16 h, read-out: IC50 for the sensor signal inhibition) was approximately 100 nM; in the data set with phospho c-Myc [2], 440 nM; in the data set on phospho c-Myc [3], 12 nM; with c-Myc it was 10 to 500 nM. In addition, the “change of FL signal in SK-FST cells (direct effect on luciferase activity)” value in data set [1] is “no significant changes”. Besides, the “half-maximal lethal dose (LD50)” value in the data set with SKBR3 cells is given as “about 1 μM”. For the same molecule, in the data set with SK-ST xenografts (200mg/kg gavage twice a day for 27 days), the “common side effects (diarrhea, vomiting, skin rash)” value was “didn’t observe the common side effects”. Also, the “tumor growth by gross inspection and caliper measurements” value with SK-ST xenografts (200mg/kg gavage twice a day, 27 days after implantation, P=0.00007 vs CMC) is reported as “drastic inhibition of tumor growth”. Also, the “bioluminescent signal from SK-ST xenografts (c-Myc activation)” value in the data set with SK-ST xenografts (200mg/kg gavage twice a day, vs CMC group) is given as “greatly inhibited”. Besides, the “caspase-3 staining, average positive cells in each sample” value with SK-ST xenografts (tumor samples, 200mg/kg gavage twice a day, CMC group 5±2, P<0.03) turned out to be 23±8 positive cells. For the same molecule, the “endogenous phospho and c-Myc protein levels in tumor samples” value in the data set with SK-ST xenografts (western blot, NTZ vs CMC group) is “greatly reduced”. Moreover, the “bioluminescent signal of SK-FST xenografts” value with SK-FST xenografts is listed as “sustained decrease of the signal”.
As to `CC(C)c1c(C(=O)Nc2ccccc2)c(-c2ccccc2)c(-c2ccc(F)cc2)n1CC[C@@H](O)C[C@@H](O)CC(=O)O` [Atorvastatin], the “fold by which IC50 for sensor signal inhibition is higher than that of NTZ” value in the data set on c-Myc activation is “about 50 fold”.
